Bioassay records from PubChem.
TRPC6 act: mouse TRPC6 channel activation. Q61143. HEK293-TRPC6 membrane potential dye fluorescence; hits give high values. B-score at 10 µM. 310,000 compounds, 0.13% hits. AID 2550;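 active = B-score of the integrated fluorescence ratio above library mean plus 3 SD, and starting fluorescence ratio within library mean plus 5 SD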;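 note: higher score means more depolarization so channel activation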
Kir21 inh: inhibitors of mouse Kir2.1 inward-rectifier potassium channel. P35561. HEK293-Kir2.1, FluxOR thallium flux fluorescence; hits give low values. B-score at 10 µM. 310,000 compounds, 0.85% hits;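 active = fluorescence ratio B-score at or below minus 3 SD of library scores, with starting-brightness B-score within 2 SD, cut at about -4.2 in these data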;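 note: channel flux triggered by added potassium and thallium sulfate stimulus; B-score of peak minus minimum fluorescence over baseline after thallium stimulus; more negative B-score means stronger Kir2.1 block with less thallium influx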
Target sequence (P35561 whole entry, looked up): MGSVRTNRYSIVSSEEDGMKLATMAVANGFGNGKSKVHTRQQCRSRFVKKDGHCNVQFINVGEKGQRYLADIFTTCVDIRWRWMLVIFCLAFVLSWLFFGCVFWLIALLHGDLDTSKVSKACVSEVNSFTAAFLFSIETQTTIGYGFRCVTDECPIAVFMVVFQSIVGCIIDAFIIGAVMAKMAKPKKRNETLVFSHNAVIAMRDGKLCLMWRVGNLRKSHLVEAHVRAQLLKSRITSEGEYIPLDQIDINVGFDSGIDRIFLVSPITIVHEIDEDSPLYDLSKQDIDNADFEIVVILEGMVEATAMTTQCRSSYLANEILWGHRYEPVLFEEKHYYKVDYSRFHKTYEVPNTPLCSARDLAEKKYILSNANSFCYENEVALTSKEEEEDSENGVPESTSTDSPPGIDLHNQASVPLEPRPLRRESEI
TRPC4 act: activators of mouse TRPC4 channel | HEK293 TRPC4beta/mu-opioid, Fluo4 calcium fluorescence; hits give high values | B-score at 10 µM | 310,000 compounds, 0.49% hits;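 active = B-score above 5 SD of library B-scores, and initial fluorescence ratio not above library mean plus 5 SD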;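 note: positive B-score marks a calcium rise read as TRPC4 activation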
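Material: HEK293 stable line with TRPC4beta plus mu-opioid receptor; technique: Fluo4 calcium-sensitive dye fluorescence, kinetic, 1 Hz baseline; timing: Fluo4 dye loading 45 min at room temperature, 110 s recording; controls: assay buffer as low control, maximal DAMGO as high control; read-out: integrated baseline-normalised fluorescence ratio, converted to per-well B score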
TRPC6 inh: inhibitors of mouse TRPC6 channel | HEK293-TRPC6, membrane potential dye, ACh-evoked depolarization; hits give low values | B-score at 10 µM | 310,000 compounds, 1.1% hits;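 active = B-score under library mean minus 3 SD, initial fluorescence not abnormally high, positive integrated signal ratio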;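 note: B-score derived from integrated fluorescence ratio over the kinetic read; more negative B-score means stronger inhibition of depolarization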
TRPC4 block: TRPC4 (mouse) channel inhibition; Q9QUQ5; HEK293 TRPC4beta/mu-opioid, DAMGO-evoked Fluo4 calcium flux; hits give low values; B-score at 10 µM; 300,000 compounds, 0.39% hits; AID 2247;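 active = B-score over 3 SD under the library average, no early fluorescence shift, positive overall ratio signal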
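Assay system: HEK293 cells with stable TRPC4beta plus mu-opioid receptor expression. Dosing: single dose. Measured by: Fluo4 Ca2+ flux fluorescence. Also added: DAMGO in two steps, submaximal then maximal. Read-out: B score from integrated Fluo4 fluorescence ratio.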
TRPC4 potent: allosterically enhances the mouse TRPC4 cation channel; B-score at 10 µM; Q9QUQ5; 310,000 compounds, 0.42% hits; HEK293 TRPC4beta/mu-opioid, DAMGO EC20, Fluo-4 Ca2+ flux; hits give high values; AID 2227;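 active = B-score of calcium response area above 5 SD of library B-scores, with initial fluorescence ratio within 5 SD of library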
TRPC4 sel inh 2: second selectivity test of TRPC6 inhibitors: effect on mouse TRPC4. inhibition, % at 10 µM. 920 compounds, 42% hits. shares compounds with TRPC6 inh. AID 2776. HEK293 TRPC4/MOR, membrane potential dye fluorescence; channel activated by saturating DAMGO dose;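 active = compounds whose fluorescence signal differed from control wells by over 3 SD, either direction, in both duplicate plates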
TRPC4 spec: tests whether TRPC6 inhibitors also affect mouse TRPC4. HEK293 TRPC4/mu-opioid, membrane potential fluorescence. shares compounds with TRPC6 inh. AID 2777. activity change, negative = inhibition, % at 10 µM. 920 compounds, 61% hits;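 active = rise or fall in signal beyond 3 SD of buffer-only wells in both replicate plates, either sign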;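 note: integrated kinetic ratio of fluorescence range over baseline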
HEK293 MPD ctr 2-1: parental HEK293 nonspecific activity of TRPC6 inhibitors, second screen; shares compounds with TRPC6 inh; parental HEK293 membrane potential dye fluorescence; maximal acetylcholine challenge after compound addition; signal change vs control, % at 10 µM; 920 compounds, 31% hits; AID 2779;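 active = membrane potential signal moving either way by over 3 SD of the maximum-effect control, in both duplicate plates, meaning non-specific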
HEK293 MPD ctr-1: counter-screen for TRPC6 inhibitors: effect in parental HEK293 cells. shares compounds with TRPC6 inh. parental HEK293 membrane potential dye fluorescence. membrane potential signal change, % at 10 µM. 920 compounds, 60% hits;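 active = membrane potential signal shifting up or down by more than 3 SD of buffer-only wells, on both duplicate plates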
HEK293 MPD ctr-2: checks TRPC6 modulator effects in parental HEK293 cells. 2,400 compounds, 51% hits. membrane potential dye fluorescence. AID 488924. shares compounds with TRPC6 inh. membrane potential signal change, % at 10 µM;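 active = membrane potential signal moves up or down beyond 5 SD from buffer-only wells, on both duplicate plates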
HEK293 MPD ctr 2-2: parental HEK293 nonspecific activity of TRPC6 modulators, second screen; inhibition, % at 10 µM; shares compounds with TRPC6 inh; 2,400 compounds, 14% hits; membrane potential dye fluorescence; after compound, maximal acetylcholine stimulation;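 active = membrane potential signal drops by more than 5 SD from the mean control signal, in both duplicate plates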
TRPC4 ctr mod: mouse TRPC4 off-target activity of TRPC6 modulators; HEK293 TRPC4/mu-opioid, membrane potential fluorescence; AID 488927; shares compounds with TRPC6 inh; percent change from control (negative = decrease, positive = increase), % at 10 µM; 2,400 compounds, 69% hits;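 active = membrane potential signal moved up or down beyond 5 SD of buffer control wells, in both duplicate plates, actives on both sides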
TRPC4/MOR inh 2: second check of whether TRPC6 modulators also affect mouse TRPC4 | AID 488928 | HEK293 TRPC4/mu-opioid, membrane potential dye fluorescence; stimulated with maximal-effect DAMGO | inhibition, % at 10 µM | shares compounds with TRPC6 inh | 2,400 compounds, 55% hits;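 active = drop in membrane potential signal beyond 5 SD of the control wells in both duplicate plates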;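 note: TRPC4 counter screen for TRPC6 hits run under conditions tuned for TRPC6 not TRPC4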
TRPC6 inh conf: mouse TRPC6 inhibitor confirmation | AID 488960 | 3,300 compounds, 43% hits | HEK293-TRPC6, membrane potential dye, ACh-evoked depolarization | shares compounds with TRPC6 inh | inhibition, % at 10 µM;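 active = fluorescence ratio falls more than 5 SD below the full-stimulation control mean, in both duplicate runs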;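 note: integrated fluorescence ratio of peak minus minimum over baseline after agonist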
TRPC6 act confirm: confirmation of mouse TRPC6 activators; shares compounds with TRPC6 inh; HEK293-TRPC6 membrane potential dye fluorescence, FDSS; activation, % at 10 µM; 2,800 compounds, 11% hits;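 active = ratio signal rise beyond 5 SD above unstimulated control wells' mean, seen in both duplicate runs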
A number is an active result; 0 = inactive; - = no result given. In the library only some 3% were active in any assay of this set; here they are far more common.

SMILES	TRPC6 act	Kir21 inh	TRPC4 act	TRPC6 inh	TRPC4 block	TRPC4 potent	HEK293 MPD ctr-2	HEK293 MPD ctr 2-2	TRPC4 ctr mod	TRPC4/MOR inh 2	TRPC6 inh conf	TRPC6 act confirm	others
COc1ccc(S(=O)(=O)N2CCCCCC2)cc1NC(=O)Cc1ccccc1	0	0	0	-8.86	0	0	0	0	0	0	0	0
O=C(Cc1ccccc1)NC(=S)Nc1ccc(OC(F)F)cc1	0	0	0	0	0	0	-	-	-	-	-	-
Cc1cc(C)c(S(=O)(=O)NCC2CCC(C(=O)NCCCN3CCC(C)CC3)CC2)c(C)c1 (stereo not drawn)	0	0	0	0	0	0	-	-	-	-	-	-
COc1cc2c(c(OC)c1OC)-c1c(cc3c(c1OC)OCO3)[C@@H](OC(C)=O)[C@H](C)[C@H](C)C2	0	0	0	0	0	0	-	-	-	-	-	-
O=C(NCc1cccc(F)c1)C1CCC(=O)N(CC2CCCCC2)C1 (stereo not drawn)	0	0	0	0	0	0	-	-	-	-	-	-
CCN(CC(=O)NCc1cccs1)C(=O)c1cccc(S(=O)(=O)Nc2ccccc2Cl)c1	0	0	0	0	0	0	-	-	-	-	-	-
N=c1c2c(n(Cc3cccc(Cl)c3)c3c1CCC3)CCCC2	0	0	0	0	0	0	-	-	-	-	-	-
Cc1ccc(S(=O)(=O)NNC(=O)C2CCN(Cc3ccccc3)CC2)cc1	0	0	0	-15	0	0	-	-	-	-	84%	0	TRPC4 sel inh 2=0;TRPC4 spec=0;HEK293 MPD ctr 2-1=-14%;HEK293 MPD ctr-1=0.1%
CC(=O)NC1C(=O)N=C(SCC(=O)Nc2cccc(Cl)c2)NC1=O (stereo not drawn)	0	0	0	0	0	0	-	-	-	-	-	-
O=C(NCC(c1ccco1)N1CCCC1)c1ccccc1Sc1ccc(C(F)(F)F)cc1[N+](=O)[O-] (stereo not drawn)	0	0	0	-6.6	0	0	-	-	-	-	0	0	TRPC4 sel inh 2=0;TRPC4 spec=3.1%;HEK293 MPD ctr 2-1=245%;HEK293 MPD ctr-1=0
CN1CCN(Cc2cccc(Oc3ccccc3)c2)CC1	0	0	0	0	0	0	-	-	-	-	-	-
COc1ccc(NC(=O)c2c3c(nc4ccccc24)CCC3)cc1	0	0	0	0	0	0	-	-	-	-	-	-
CCN1CCN(CCc2nc3cc([N+](=O)[O-])ccc3n2C)CC1	0	0	0	0	0	0	-	-	-	-	-	-
COc1ccccc1OCC(=O)OCC(=O)Nc1sccc1C(N)=O	0	0	0	-5.4	0	0	0	0	0	0	0	0
Cc1ccc(N2CCN(C(=O)C3CCCN(c4ncnc5c4nc4n5CCCCC4)C3)CC2)c(C)c1 (stereo not drawn)	0	0	0	0	0	0	-	-	-	-	-	-
COc1ccc(-c2cnc(NCc3cc4c(cc3[N+](=O)[O-])OCO4)n2C)cc1	0	0	0	-5.6	0	0	0	0	0	44%	0	0
CCN(CC)S(=O)(=O)c1ccc2c(c1)N(CC(=O)Nc1ccc(NC(C)=O)cc1)C(=O)CO2	0	0	0	0	0	0	-	-	-	-	-	-
CCN1C(=S)SC(=O)C1=C1C=C(C)N(CCO)C(C)=C1	40.3	0	47	0	0	0	812.5%	159.0%	134.0%	0	-	458.5%
COCCNC(=O)c1cc2c(=O)n3cccc(C)c3nc2n(Cc2ccncc2)c1=N	0	0	0	-11	0	0	-	-	-	-	0	0	TRPC4 sel inh 2=78%;TRPC4 spec=-11%;HEK293 MPD ctr 2-1=-118%;HEK293 MPD ctr-1=-230%
Cc1nn(-c2ccccc2)c(Cl)c1C(=O)NCC(=O)O	0	0	0	0	0	0	-	-	-	-	-	-
COc1ccc(CCC(C)NC2C3CC4CC(C3)CC2C4)cc1 (stereo not drawn)	0	0	0	-8.5	0	0	-	-	-	-	94%	-	TRPC4 sel inh 2=66%;TRPC4 spec=37%;HEK293 MPD ctr 2-1=-12%;HEK293 MPD ctr-1=21%
Cc1cc(C)n2[nH]c(=O)c(N=Nc3cccc(Cl)c3)c2n1	0	0	0	-7.5	0	0	-198%	65%	-28%	37%	46%	0
CCOC(=O)c1cnc2c(OC)cccc2c1NCc1cccnc1	0	0	0	-7.51	0	0	-	-	-	-	82.6%	0	TRPC4 sel inh 2=0;TRPC4 spec=0;HEK293 MPD ctr 2-1=-15.0%;HEK293 MPD ctr-1=0
CC(C)Cc1ccc(CN2CCCC(NC(=O)CSc3nncn3C)C2)cc1 (stereo not drawn)	0	0	0	0	0	0	-	-	-	-	-	-
CC(C)CN(C(=O)COc1ccc(C(C)(C)C)cc1)C1CCS(=O)(=O)C1 (stereo not drawn)	0	0	0	0	0	0	-	-	-	-	-	-
SMILES	TRPC6 act	Kir21 inh	TRPC4 act	TRPC6 inh	TRPC4 block	TRPC4 potent	HEK293 MPD ctr-2	HEK293 MPD ctr 2-2	TRPC4 ctr mod	TRPC4/MOR inh 2	TRPC6 inh conf	TRPC6 act confirm	others
COc1cc(OC)c(OC)cc1/C=N/Nc1nc2ccccc2[nH]1	0	0	0	-5.25	0	0	0	0	-11.0%	0	0	0
CC1(C)CN=c2s/c(=C\c3ccc(Cl)cc3)c(=O)n2C1	0	0	0	-7.3	0	16	-	-	-	-	0	0	TRPC4 sel inh 2=54%;TRPC4 spec=-10%;HEK293 MPD ctr 2-1=0;HEK293 MPD ctr-1=0
COc1ccc2c(c1)c(/C=N/Nc1nc3ccccc3[nH]1)c(C)n2C	0	0	0	-8.19	0	0	-122.5%	0	-36.0%	75.0%	38.5%	0
O=C(NCC1(c2ccccc2)CCCC1)c1ccccc1	0	0	0	0	0	0	-	-	-	-	-	-
CCOC(=O)c1cnc2c(C)cccc2c1NCCCN1CCOCC1	0	0	0	-6.75	0	0	-	-	-	-	0	0	TRPC4 sel inh 2=58.5%;TRPC4 spec=0;HEK293 MPD ctr 2-1=-31.0%;HEK293 MPD ctr-1=0
Cn1c(CCN2CCCCC2)nc2cc([N+](=O)[O-])ccc21	0	0	0	-5.8	0	0	-200%	0	-32%	38%	0	0
